The values below come from ChEMBL document CHEMBL1143542, “Structure-activity relationships of bivalent aminoglycosides and evaluation of their microbiological activities” (2005).

Assay type in all cases: functional, organism-based
The subject of test [1] is Pseudomonas aeruginosa. In words: Susceptibility testing against Pseudomonas aeruginosa PAE_NUH21; I=Intermediate. In short, it runs like this:
(§1)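 Disk diffusion susceptibility profiling against a panel of empirically used antipseudomonal antibiotics. Each strain was categorised as susceptible (S) or intermediate (I).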

For test [2], the system named is Pseudomonas aeruginosa. In words: Susceptibility testing against Pseudomonas aeruginosa PAE_NUH24; R=Resistant. In a few lines: (§2)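 Disk diffusion susceptibility profiling of P. aeruginosa reference and clinical isolates against empirically used antipseudomonal antibiotics. Each isolate was categorised as susceptible, intermediate or resistant.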
Test [3] relates to Pseudomonas aeruginosa. The experiment in a line: Susceptibility testing against Pseudomonas aeruginosa ATCC 27853; S=Susceptible. In a few lines:
as §1

Test [4] deals with Pseudomonas aeruginosa. The experiment in a line: Susceptibility testing against Pseudomonas aeruginosa PAE_NUH07; R=Resistant. In short, it runs like this:
as §2

For test [5], the system named is Pseudomonas aeruginosa. The experiment in a line: Susceptibility testing against Pseudomonas aeruginosa PAE_NUH17; R=Resistant. In a few lines:
as §2

Test [6] relates to Pseudomonas aeruginosa. In words: Susceptibility testing against Pseudomonas aeruginosa PAE_NUH02; R=Resistant. In short, it runs like this:
as §2

The test system of test [7] is Pseudomonas aeruginosa. The experiment in a line: Susceptibility testing against Pseudomonas aeruginosa PAE_NUH05; R=Resistant. In a few lines:
as §2

Test [8] concerns Pseudomonas aeruginosa. The experiment in a line: Susceptibility testing against Pseudomonas aeruginosa PAE_NUH18; R=Resistant. In short, it runs like this: as §2
Test [9] relates to Pseudomonas aeruginosa. The experiment in a line: Susceptibility testing against Pseudomonas aeruginosa PAE_NUH23; R=Resistant. In short, it runs like this: as §2
The subject of test [10] is Pseudomonas aeruginosa. The experiment in a line: Susceptibility testing against Pseudomonas aeruginosa PAE_NUH25; R=Resistant. In a few lines: as §2
For test [11], the system named is Pseudomonas aeruginosa. The experiment in a line: Susceptibility testing against Pseudomonas aeruginosa PAE_NUH19; R=Resistant. In a few lines:
as §2

Test [12] deals with Pseudomonas aeruginosa. The experiment in a line: Susceptibility testing against Pseudomonas aeruginosa PAE_NUH03; R=Resistant. In short, it runs like this: as §2
In test [13] the test system is Pseudomonas aeruginosa. In words: Susceptibility testing against Pseudomonas aeruginosa PAE_NUH04; R=Resistant. In short, it runs like this:
as §2

Test [14] has as its system Pseudomonas aeruginosa. The experiment in a line: Susceptibility testing against Pseudomonas aeruginosa PAE_NUH20; R=Resistant. In short, it runs like this: as §2
The test system of test [15] is Pseudomonas aeruginosa. The experiment in a line: Susceptibility testing against Pseudomonas aeruginosa PAE_NUH01; R=Resistant. In a few lines: as §2
The subject of test [16] is Pseudomonas aeruginosa. In words: Susceptibility testing against Pseudomonas aeruginosa PAE_NUH22; R=Resistant. In a few lines: as §2
The test system of test [17] is Pseudomonas aeruginosa. In words: Susceptibility testing against Pseudomonas aeruginosa PAE_NUH06; R=Resistant. In a few lines: as §2
Test [18] concerns Pseudomonas aeruginosa. The experiment in a line: Susceptibility testing against Pseudomonas aeruginosa PAE_NUH17; S=Susceptible. In a few lines: as §1
Test [19] has as its system Pseudomonas aeruginosa. In words: Susceptibility testing against Pseudomonas aeruginosa PAE_NUH22; I=Intermediate. In a few lines: as §1
Test [20] relates to Pseudomonas aeruginosa. The experiment in a line: Susceptibility testing against Pseudomonas aeruginosa PAE_NUH24; I=Intermediate. In a few lines: as §2
The subject of test [21] is Pseudomonas aeruginosa. The experiment in a line: Susceptibility testing against Pseudomonas aeruginosa PAE_NUH23; I=Intermediate. In a few lines:
as §2

Test [22] relates to Pseudomonas aeruginosa. The experiment in a line: Susceptibility testing against Pseudomonas aeruginosa PAE_NUH20; S=Susceptible. In a few lines:
as §1

Test [23] has as its system Pseudomonas aeruginosa. In words: Susceptibility testing against Pseudomonas aeruginosa ATCC 27853; R=Resistant. In short, it runs like this:
as §2

Test [24] concerns Pseudomonas aeruginosa. In words: Susceptibility testing against Pseudomonas aeruginosa PAE_NUH07; S=Susceptible. In short, it runs like this:
as §1

The subject of test [25] is Pseudomonas aeruginosa. The experiment in a line: Susceptibility testing against Pseudomonas aeruginosa PAE_NUH05; S=Susceptible. In a few lines: as §1
The test system of test [26] is Pseudomonas aeruginosa. In words: Susceptibility testing against Pseudomonas aeruginosa PAE_NUH24; S=Susceptible. In short, it runs like this: as §1
In test [27] the test system is Pseudomonas aeruginosa. The experiment in a line: Susceptibility testing against Pseudomonas aeruginosa PAE_NUH04; S=Susceptible. In short, it runs like this:
as §1

The test system of test [28] is Pseudomonas aeruginosa. The experiment in a line: Susceptibility testing against Pseudomonas aeruginosa PAE_NUH02; S=Susceptible. In short, it runs like this: as §1
For test [29], the system named is Pseudomonas aeruginosa. The experiment in a line: Susceptibility testing against Pseudomonas aeruginosa PAE_NUH03; S=Susceptible. In short, it runs like this:
as §1

The test system of test [30] is Pseudomonas aeruginosa. The experiment in a line: Susceptibility testing against Pseudomonas aeruginosa PAE_NUH21; S=Susceptible. In short, it runs like this:
as §1

In test [31] the test system is Pseudomonas aeruginosa. The experiment in a line: Susceptibility testing against Pseudomonas aeruginosa PAE_NUH18; S=Susceptible. In a few lines: as §1
In test [32] the test system is Pseudomonas aeruginosa. In words: Susceptibility testing against Pseudomonas aeruginosa PAE_NUH23; S=Susceptible. In a few lines: as §1
Test [33] deals with Pseudomonas aeruginosa. In words: Susceptibility testing against Pseudomonas aeruginosa PAE_NUH01; S=Susceptible. In a few lines:
as §1

Test [34] concerns Pseudomonas aeruginosa. In words: Susceptibility testing against Pseudomonas aeruginosa PAE_NUH06; S=Susceptible. In short, it runs like this:
as §1

In test [35] the test system is Pseudomonas aeruginosa. In words: Susceptibility testing against Pseudomonas aeruginosa PAE_NUH19; S=Susceptible. In a few lines:
as §1

Test [36] concerns Pseudomonas aeruginosa. In words: Susceptibility testing against Pseudomonas aeruginosa PAE_NUH25; S=Susceptible. In short, it runs like this:
as §1

In test [37] the test system is Pseudomonas aeruginosa. The experiment in a line: Susceptibility testing against Pseudomonas aeruginosa PAE_NUH22; S=Susceptible. In short, it runs like this:
as §1

Test [38] has as its system Pseudomonas aeruginosa. The experiment in a line: Susceptibility testing against Pseudomonas aeruginosa PAE_NUH07; I=Intermediate. In short, it runs like this: as §2

For the compound `CN(C)[C@@H]1C(O)=C(C(N)=O)C(=O)[C@@]2(O)C(O)=C3C(=O)c4c(O)cccc4[C@@](C)(O)[C@H]3C[C@@H]12`, the Activity result is on record as “Partial resistance” in the test on Pseudomonas aeruginosa [1]; “Resistant” in the test with Pseudomonas aeruginosa [2]; “Susceptible” in the test on Pseudomonas aeruginosa [3]; “Resistant” with Pseudomonas aeruginosa [4]; “Resistant” with Pseudomonas aeruginosa [5]; “Resistant” in the test with Pseudomonas aeruginosa [6]. For the same compound, the Activity entry in the test with Pseudomonas aeruginosa [7], in the test on Pseudomonas aeruginosa [8], in the test on Pseudomonas aeruginosa [9], in the test with Pseudomonas aeruginosa [10], with Pseudomonas aeruginosa [11] and in the test with Pseudomonas aeruginosa [12] was “Resistant” throughout. The Activity result with Pseudomonas aeruginosa [13], in the test with Pseudomonas aeruginosa [14], with Pseudomonas aeruginosa [15], in the test on Pseudomonas aeruginosa [16] and with Pseudomonas aeruginosa [17] was “Resistant” throughout.

For `O=C(N[C@H](CO)[C@H](O)c1ccc([N+](=O)[O-])cc1)C(Cl)Cl`, the Activity result with Pseudomonas aeruginosa [18] is “Susceptible”; in the test on Pseudomonas aeruginosa [1] it was “I”; with Pseudomonas aeruginosa [4], “Resistant”; with Pseudomonas aeruginosa [6], “Resistant”; in the test with Pseudomonas aeruginosa [7] it was “Resistant”; in the test on Pseudomonas aeruginosa [8], “Resistant”. Moreover, the Activity entry with Pseudomonas aeruginosa [10] is “Resistant”; in the test on Pseudomonas aeruginosa [11] it was “Resistant”; with Pseudomonas aeruginosa [19] it was “I”; in the test with Pseudomonas aeruginosa [20], “I”; with Pseudomonas aeruginosa [12], “Resistant”; in the test with Pseudomonas aeruginosa [21] it was “I”. In addition, the Activity result is listed as “Susceptible” with Pseudomonas aeruginosa [22]; “Resistant” with Pseudomonas aeruginosa [13]; “Resistant” in the test with Pseudomonas aeruginosa [23]; “Resistant” with Pseudomonas aeruginosa [15]; “Resistant” with Pseudomonas aeruginosa [17].

Consider `CC(O)[C@H]1C(=O)N2C(C(=O)O)=C(SCCNC=N)C[C@H]12` (single isomer, unassigned), for which the Activity result with Pseudomonas aeruginosa [24], with Pseudomonas aeruginosa [18], in the test on Pseudomonas aeruginosa [3], in the test on Pseudomonas aeruginosa [25], in the test on Pseudomonas aeruginosa [26] and in the test with Pseudomonas aeruginosa [27] was “Susceptible” throughout. The Activity entry in the test with Pseudomonas aeruginosa [28], with Pseudomonas aeruginosa [29], with Pseudomonas aeruginosa [30], in the test with Pseudomonas aeruginosa [31], in the test with Pseudomonas aeruginosa [32] and in the test with Pseudomonas aeruginosa [33] was “Susceptible” throughout. The Activity entry with Pseudomonas aeruginosa [22], in the test with Pseudomonas aeruginosa [34], in the test with Pseudomonas aeruginosa [35], with Pseudomonas aeruginosa [36] and in the test with Pseudomonas aeruginosa [37] was “Susceptible” each time.

For the compound `CC(C)(O/N=C(\C(=O)N[C@@H]1C(=O)N2C(C(=O)[O-])=C(C[n+]3ccccc3)CS[C@H]12)c1csc(N)n1)C(=O)O`, the Activity result is on record as “Susceptible” with Pseudomonas aeruginosa [18]; “Susceptible” in the test on Pseudomonas aeruginosa [3]; “Susceptible” with Pseudomonas aeruginosa [26]; “Resistant” in the test with Pseudomonas aeruginosa [6]; “Resistant” in the test with Pseudomonas aeruginosa [7]; “Susceptible” with Pseudomonas aeruginosa [30]. For the same compound, the Activity result in the test on Pseudomonas aeruginosa [31] is listed as “Susceptible”; in the test on Pseudomonas aeruginosa [32], “Susceptible”; in the test on Pseudomonas aeruginosa [12] it was “Resistant”; in the test on Pseudomonas aeruginosa [22] it was “Susceptible”; in the test with Pseudomonas aeruginosa [35], “Susceptible”; in the test with Pseudomonas aeruginosa [38], “I”. Further, the Activity result is recorded as “Resistant” with Pseudomonas aeruginosa [13]; “Susceptible” in the test on Pseudomonas aeruginosa [36]; “Resistant” with Pseudomonas aeruginosa [15]; “Susceptible” in the test with Pseudomonas aeruginosa [37]; “Resistant” in the test on Pseudomonas aeruginosa [17].
